The IC50 is the concentration that inhibits the measured activity by half. A low value points to inhibition by little substance.

Assay [1] has as its target T1, Rap guanine nucleotide exchange factor 4 (Homo sapiens, UniProt Q8WZA2). Kind of assay: Competitive inhibition of Epac2 using fluorescent nucleotide analog 8-NBD-cAMP by fluorescence analysis.
Target sequence in this assay (Q8WZA2 whole entry): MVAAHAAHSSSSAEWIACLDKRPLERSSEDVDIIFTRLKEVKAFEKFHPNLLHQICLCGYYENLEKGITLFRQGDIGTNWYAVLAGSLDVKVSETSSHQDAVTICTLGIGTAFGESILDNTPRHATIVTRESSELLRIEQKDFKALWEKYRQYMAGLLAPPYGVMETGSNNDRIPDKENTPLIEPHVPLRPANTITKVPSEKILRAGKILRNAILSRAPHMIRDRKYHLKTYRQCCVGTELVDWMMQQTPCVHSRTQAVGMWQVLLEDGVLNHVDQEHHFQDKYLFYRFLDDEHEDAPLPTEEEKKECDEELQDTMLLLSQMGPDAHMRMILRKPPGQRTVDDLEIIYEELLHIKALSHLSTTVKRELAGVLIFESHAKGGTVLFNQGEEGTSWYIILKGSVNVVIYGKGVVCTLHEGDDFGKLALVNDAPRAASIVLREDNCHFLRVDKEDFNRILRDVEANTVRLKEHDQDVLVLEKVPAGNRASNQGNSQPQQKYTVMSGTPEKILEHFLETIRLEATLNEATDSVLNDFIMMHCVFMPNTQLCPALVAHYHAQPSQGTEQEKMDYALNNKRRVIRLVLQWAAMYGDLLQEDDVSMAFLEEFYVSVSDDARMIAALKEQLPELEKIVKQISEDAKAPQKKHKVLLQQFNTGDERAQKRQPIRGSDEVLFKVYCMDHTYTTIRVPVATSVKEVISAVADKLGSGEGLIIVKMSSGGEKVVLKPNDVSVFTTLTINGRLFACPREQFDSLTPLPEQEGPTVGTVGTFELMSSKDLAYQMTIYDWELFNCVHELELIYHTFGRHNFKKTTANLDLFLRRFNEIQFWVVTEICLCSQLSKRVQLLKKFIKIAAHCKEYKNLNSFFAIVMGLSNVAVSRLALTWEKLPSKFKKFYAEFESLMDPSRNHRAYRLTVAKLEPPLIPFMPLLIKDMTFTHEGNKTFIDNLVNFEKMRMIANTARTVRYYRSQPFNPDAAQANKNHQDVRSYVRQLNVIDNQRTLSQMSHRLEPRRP
Assay [2] addresses T1, Rap guanine nucleotide exchange factor 4. Description: Inhibition of Epac2 at 25 uM in presence of equal molar concentration of cAMP.
Target sequence in this assay (Q8WZA2 whole entry, looked up): as the sequence (Q8WZA2 whole entry) above
Assay [3] is described as follows: Inhibition of PKA type1 activation at 25 uM.
For assay [4], the target named is T2, Rap guanine nucleotide exchange factor 3 (Homo sapiens) (UniProt O95398).
T2 sequence (whole entry): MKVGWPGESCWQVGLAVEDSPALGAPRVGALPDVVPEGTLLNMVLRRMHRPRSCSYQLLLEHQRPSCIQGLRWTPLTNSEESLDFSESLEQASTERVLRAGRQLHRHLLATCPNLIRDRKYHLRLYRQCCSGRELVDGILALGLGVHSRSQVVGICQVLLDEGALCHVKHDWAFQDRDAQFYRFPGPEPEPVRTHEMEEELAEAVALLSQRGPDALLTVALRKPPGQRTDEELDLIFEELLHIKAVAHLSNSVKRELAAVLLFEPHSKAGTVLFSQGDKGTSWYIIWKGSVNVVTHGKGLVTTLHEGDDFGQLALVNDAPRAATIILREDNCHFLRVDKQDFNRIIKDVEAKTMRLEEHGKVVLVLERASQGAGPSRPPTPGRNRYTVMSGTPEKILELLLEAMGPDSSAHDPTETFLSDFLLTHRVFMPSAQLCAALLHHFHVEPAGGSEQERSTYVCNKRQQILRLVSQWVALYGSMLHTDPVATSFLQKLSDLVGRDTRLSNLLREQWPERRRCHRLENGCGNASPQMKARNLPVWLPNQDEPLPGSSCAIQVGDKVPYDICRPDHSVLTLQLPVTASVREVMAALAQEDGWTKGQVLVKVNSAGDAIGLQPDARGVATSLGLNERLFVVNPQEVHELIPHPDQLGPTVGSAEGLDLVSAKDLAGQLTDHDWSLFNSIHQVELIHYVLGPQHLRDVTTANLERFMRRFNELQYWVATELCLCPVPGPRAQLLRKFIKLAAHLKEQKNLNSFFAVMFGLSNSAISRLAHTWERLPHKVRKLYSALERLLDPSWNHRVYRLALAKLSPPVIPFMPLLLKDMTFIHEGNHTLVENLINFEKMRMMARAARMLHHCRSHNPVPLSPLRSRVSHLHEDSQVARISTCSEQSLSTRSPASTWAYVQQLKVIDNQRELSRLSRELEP
Description: Inhibition of Epac1 at 25 uM in presence of equal molar concentration of cAMP.

Assay [5] is described as follows: Inhibition of PKA type2 activation at 25 uM.
Assay [6] addresses T1, Rap guanine nucleotide exchange factor 4. Kind of assay: Inhibition of recombinant Epac2-mediated Akt phosphorylation at T308 expressed in 007-AM-stimulated HEK293 cells at 10 uM administered 5 mins prior to 007-AM by Western blot analysis. It counts as cell-based. An outline of the steps:
(§1)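 HEK293/Epac1 or HEK293/Epac2 cells were pretreated, or not, with 10 μM antagonist for 5 min. They were then stimulated with 10 μM 007-AM, the membrane-permeable Epac-selective agonist. Cell lysates were immunoblotted with PKB antibodies specific for phospho-Ser473 and phospho-Thr308.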
Target sequence in this assay (Q8WZA2 whole entry, looked up): as the sequence (Q8WZA2 whole entry) above

The target of assay [7] is T2, Rap guanine nucleotide exchange factor 3 (Homo sapiens). Kind of assay: Inhibition of recombinant Epac1-mediated Akt phosphorylation at T308 expressed in 007-AM-stimulated HEK293 cells at 10 uM administered 5 mins prior to 007-AM by Western blot analysis. It counts as cell-based. The essentials: as §1
(In general: A western blot detects proteins with antibodies after separation by electrophoresis.)

Assay [8] has as its target T1, Rap guanine nucleotide exchange factor 4. Description: Inhibition of recombinant Epac2-mediated Akt phosphorylation at S473 expressed in 007-AM-stimulated HEK293 cells at 10 uM administered 5 mins prior to 007-AM by Western blot analysis. The format is cell-based. The essentials: as §1
Target sequence in this assay (Q8WZA2 whole entry, looked up): as the sequence (Q8WZA2 whole entry) above
The target in assay [9] is T2, Rap guanine nucleotide exchange factor 3 (Homo sapiens). Description: Inhibition of recombinant Epac1-mediated Akt phosphorylation at S473 expressed in 007-AM-stimulated HEK293 cells at 10 uM administered 5 mins prior to 007-AM by Western blot analysis. The format is cell-based. An outline of the steps:
as §1

Assay [10] concerns the target T1, Rap guanine nucleotide exchange factor 4. Description: Inhibition of cAMP-mediated recombinant Epac2 GEF activity at 25 uM by fluorescence analysis in presence of cAMP.
Target sequence in this assay (Q8WZA2 whole entry, looked up): as the sequence (Q8WZA2 whole entry) above
The target in assay [11] is T2, Rap guanine nucleotide exchange factor 3 (Homo sapiens). Description: Inhibition of recombinant Epac1-mediated Rap1-GDP exchange activity at 25 uM by fluorescence analysis in presence of cAMP.

Each structure is given as a SMILES string. Activity calls are given as the source filed them. The rule behind the calls is not given here.

In turn, `Cc1ccc(CSc2nc(C3CCCCC3)c(C#N)c(=O)[nH]2)cc1` registered an IC50 in [1] of 38.7 µM.

`Cc1ccc(NC(=O)CSc2nc(C3CCCCC3)c(C#N)c(=O)[nH]2)cc1`: the IC50 in assay [1] is more than 300 µM.

For the molecule `Cc1ccc(C)c(CSc2nc(C3CCCCC3)c(C#N)c(=O)[nH]2)c1`, the inhibition entry in assay [2] and in assay [4] was “Active” each time. Also, the inhibition entry in [3] and in assay [5] was “inactive” each time. This molecule also returned an IC50 in [1] of 8.4 µM.

In the case of `O=S(=O)(NCCNC/C=C/c1ccc(Br)cc1)c1cccc2cnccc12`, the inhibition result in assay [3] and in assay [5] was “Active” throughout.

On to `Cc1ccc(CSc2nc(C3CCCCC3)c(C#N)c(=O)[nH]2)c(C)c1`, for which the IC50 in assay [1] stood at 15.7 µM.

Regarding `N#Cc1c(C2CCCCC2)nc(Nc2ccc(Cl)cc2)[nH]c1=O`, the IC50 in assay [1] was more than 300 µM.

Regarding `N#Cc1c(C2CCCCC2)nc(S)[nH]c1=O`, the IC50 in assay [1] was more than 300 µM.

On to `Cc1ccc(C)c(CSc2nc(C3CC3)c(C#N)c(=O)[nH]2)c1`, for which the inhibition entry in assay [6], in assay [7], in assay [8], in assay [9] and in [10] was “Active” throughout. Also, the inhibition result in [3] and in assay [5] was “inactive” each time. In [1], the IC50 was 4 µM.

In assay [1], `N#Cc1c(C2CCCCC2)nc(SCC(=O)O)[nH]c1=O` came in with an IC50 of more than 300 µM.

The molecule `Cc1ccc(C)c(CSc2nc(C3CCNCC3)c(C#N)c(=O)[nH]2)c1` registered an IC50 in assay [1] of more than 300 µM.

`Cc1cc(C)cc(CSc2nc(C3CCCCC3)c(C#N)c(=O)[nH]2)c1` registered an IC50 in [1] of 7 µM.

`Cc1cc(C)c(CSc2nc(C3CCCCC3)c(C#N)c(=O)[nH]2)c(C)c1`: the IC50 in [1] was 11.6 µM.

In turn, `Cc1cc(C)c(NC(=O)CSc2nc(C3CCCCC3)c(C#N)c(=O)[nH]2)c(C)c1` registered an IC50 in assay [1] of more than 300 µM.

For the molecule `N#Cc1c(C2CCCCC2)nc(SCc2ccccc2)[nH]c1=O`, in [1], the IC50 turned out to be 30.5 µM.

`Cc1ccc(C)c(CSc2nc(C(C)C)c(C#N)c(=O)[nH]2)c1` gave an IC50 in [1] of 12.7 µM.

For `Cc1ccc(C)c(CSc2nc(C3CCCC3)c(C#N)c(=O)[nH]2)c1`, the inhibition result in [6], in assay [7], in [8], in [11], in assay [9] and in assay [10] was “Active” in each case. For the same molecule, the inhibition result in assay [3] and in assay [5] was “inactive” in each case. The molecule also came in with an IC50 in assay [1] of 5.9 µM.

For `Cc1ccc(C)c(CSc2nc(C3CCN(C)CC3)c(C#N)c(=O)[nH]2)c1`, in assay [1], the IC50 stood at 127 µM.

In [1], `N#Cc1c(C2CCCCC2)nc(SCC(=O)Nc2ccccc2)[nH]c1=O` had an IC50 of more than 300 µM.

Molecule `N#Cc1c(C2CCCCC2)nc(Nc2ccccc2)[nH]c1=O` yielded an IC50 in assay [1] of more than 300 µM.

The values are drawn from ChEMBL document CHEMBL2029310 (Bioorg Med Chem Lett, 2012).
